Screening results deposited in PubChem BioAssay by The Scripps Research Institute Molecular Screening Center.
Only some compounds are listed: those with a hit (about 2.8% of all), similar ones and a draw of the others.
PAFAH1B2 inh = blocks human PAF acetylhydrolase 1b catalytic subunit 2 | inhibition, % at 3.39 µM | recombinant PAFAH1B2, FP-rhodamine activity probe, fluorescence polarization | P68402 | hit rate 1.2% among 340,000;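 active = inhibition above the mean of all tested compounds plus 3 SD, cut at about 24% in these data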;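 also: 0% = enzyme with DMSO and 100% = wells lacking PAFAH1B2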
Target sequence (P68402 whole entry, looked up): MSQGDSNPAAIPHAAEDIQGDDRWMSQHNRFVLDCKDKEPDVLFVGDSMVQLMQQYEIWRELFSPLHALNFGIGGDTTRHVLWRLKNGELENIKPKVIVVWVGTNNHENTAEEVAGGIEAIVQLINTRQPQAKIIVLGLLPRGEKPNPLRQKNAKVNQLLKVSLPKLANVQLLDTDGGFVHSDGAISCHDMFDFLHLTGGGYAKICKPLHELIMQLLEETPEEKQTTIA
ARFGAP1 inh = rat ARFGAP1 inhibition; Arfgap1-stimulated ARF1 GTP hydrolysis, GDP FP detection; inhibition, % at 16.5 µM; hit rate 0.26% among 360,000; AID 651572;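 active = inhibition above a per-plate limit, mean inhibition of low control wells plus 3 SD, cut at about 25% in these data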;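 also: 0% = DMSO wells with enzyme and 100% = wells lacking Arfgap1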
Target sequence (Q62848 1-136 limits assumed): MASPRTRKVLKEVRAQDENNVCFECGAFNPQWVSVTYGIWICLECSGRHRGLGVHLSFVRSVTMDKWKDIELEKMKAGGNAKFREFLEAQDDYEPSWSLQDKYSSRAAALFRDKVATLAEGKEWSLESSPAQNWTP
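Repeats: one replicate per compound; assay system: rat Arfgap1 catalytic domain, aa 1-136; times: enzyme reaction 120 min at 25 °C after 20 min preincubation; detection: FP of antibody-bound GDP Alexa 633 tracer, ex 620/em 688 nm; benchmarks: high control wells lacking Arfgap1, low control full reaction with DMSO; reagent: human ARF1(Δ1-17)-GTP substrate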
PAFAH2 inh = PAFAH2 (human) inhibition; Q99487; recombinant PAFAH2, FP-rhodamine activity probe, fluorescence polarization; inhibition, % at 3.39 µM; hit rate 0.99% among 340,000; AID 492956;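 active = inhibition above the mean over all tested compounds plus 3 SD, cut at about 30% in these data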;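 also: inhibitors block probe labeling of enzyme so polarization drops; 0% = enzyme with DMSO and 100% = wells lacking PAFAH2 protein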
PAFAH1B3 FP inh = blocks human PAF acetylhydrolase 1B catalytic subunit 3. recombinant PAFAH1B3, FP-rhodamine probe, fluorescence polarization. inhibition, % at 3.39 µM. hit rate 0.28% among 340,000. AID 492972;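 active = inhibition above the screen-wide average of all tested compounds plus 3 SD, cut at about 25% in these data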;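 also: 0% = enzyme with DMSO only and 100% = wells lacking PAFAH1B3 protein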
ASAP1 inh = blocks human ASAP1-stimulated Arf1 GTP hydrolysis; Q9ULH1; GDP FP detection; inhibition, % at 16.5 µM; hit rate 0.19% among 360,000; in the data active = inhibition above about 25%;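 also: 0% = vehicle with enzyme and substrate and 100% = no enzyme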
Target sequence (Q9ULH1 325-724 limits assumed): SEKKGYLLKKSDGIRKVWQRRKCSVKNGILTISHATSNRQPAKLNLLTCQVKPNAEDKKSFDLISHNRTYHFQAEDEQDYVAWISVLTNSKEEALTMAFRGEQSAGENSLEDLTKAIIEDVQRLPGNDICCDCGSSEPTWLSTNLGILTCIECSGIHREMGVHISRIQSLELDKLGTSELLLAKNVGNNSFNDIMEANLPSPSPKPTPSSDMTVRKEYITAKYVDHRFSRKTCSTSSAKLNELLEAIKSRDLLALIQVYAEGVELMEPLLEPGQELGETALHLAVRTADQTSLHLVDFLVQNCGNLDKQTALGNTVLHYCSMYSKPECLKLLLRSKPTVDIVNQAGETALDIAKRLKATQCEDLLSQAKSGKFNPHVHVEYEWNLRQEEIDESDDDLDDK
pPAFAH inh = pPAFAH (human) enzyme inhibition. Q13093. recombinant pPAFAH, FP-rhodamine probe fluorescence polarization. inhibition, % at 3.39 µM. hit rate 1.5% among 330,000. AID 463082;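 active = inhibition above the mean inhibition across the screen plus 3 SD, cut at about 25% in these data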;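 also: inhibitors block binding of the rhodamine activity-based probe so polarization drops; 0% = enzyme with DMSO and 100% = wells lacking pPAFAH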
* marks the source's active call; other numbers are inactive results; . = not tested or not shown.

SMILES | PAFAH1B2 inh | ARFGAP1 inh | PAFAH2 inh | PAFAH1B3 FP inh | ASAP1 inh | pPAFAH inh
CC1(C)NC(=O)N(CCCCOc2ccc(Br)cc2Cl)C1=O | 24.2* | 1.7 | -5.3 | 6.7 | -15.8 | 3.5
CC(C)(C)c1[nH]nc2c1C(Cc1ccccc1)C(C#N)=C(N)O2 (stereo unspecified) | 39.6* | 7.2 | 1.1 | 4.3 | 9.5 | -1.3
Cn1cnc([N+](=O)[O-])c1Sc1nnc(-c2ccccc2)c(-c2ccccc2)n1 | . | -3.2 | . | . | 0.1 | .
Brc1ccc(NC(c2ccccc2)c2ccncc2)cc1 (stereo unspecified) | 4.6 | -11.1 | -3.2 | -1.8 | -12.2 | 1.1
Cc1cc(C(=O)OCC(=O)NCCc2ccccc2)c2ccccc2n1 | 1.8 | 9.0 | -8.0 | 0.7 | -0.5 | -1.3
CS(=O)(=O)Oc1ccc(/C=C2\C(=N)N3N=C(CC(=O)N4CCOCC4)SC3=NC2=O)cc1Cl | 8.0 | 4.9 | 10.9 | 4.3 | 6.2 | 0.1
Cn1cnc2cc(NCc3ccc(Cl)cc3)ccc21 | 42.9* | -3.1 | 0.5 | 3.3 | -12.8 | 1.0
O=C1CCCC/C1=C\Nc1ccc(O)cc1 | 0.3 | 11.0 | 4.1 | 4.7 | 8.7 | 26.1*
O=[N+]([O-])c1cc2no[n+]([O-])c2cc1N1CCCCC1 | 70.2* | 3.8 | 74.0* | 86.3* | 6.2 | .
Cc1ccc(S(=O)(=O)NNC(=O)C(=O)NNS(=O)(=O)c2ccc(C)cc2)cc1 | 28.2* | -8.4 | 2.3 | -3.8 | 1.5 | 1.1
Cn1cccc1CC(=O)NNC(=S)NC(=O)c1ccccc1Br | 4.2 | 4.6 | 0.3 | 3.3 | -6.8 | 26.3*
CC(NS(=O)(=O)c1ccc2c(c1)OCCO2)c1ccccc1 (stereo unspecified) | 27.1* | -2.1 | 6.4 | 5.7 | -2.0 | 8.4
COc1cccc2sc(Nc3nnc(-c4cccs4)o3)nc12 | -1.8 | -2.3 | 8.7 | 1.7 | -21.8 | 9.7
COc1ccc(OC)c(CN2CCN(C(=O)c3cccc(S(=O)(=O)Nc4ccc(C)cc4)c3)CC2)c1 | -0.5 | 10.1 | -0.9 | 1.5 | -7.2 | 24.6*
O=C(O)c1cc2cc(Oc3ccccc3)ccc2[nH]1 | 11.8 | 0.8 | -4.2 | 1.9 | 2.5 | 10.1
O=C(Nc1ccc(F)cc1)Nc1ccccc1NS(=O)(=O)c1cccs1 | 15.1 | -0.4 | 2.1 | -1.3 | 10.3 | 2.2
CCc1ccc(C(=O)OCC(=O)NC2CCCC2)cc1 | 0.4 | 6.0 | 81.9* | 5.7 | -2.8 | 30.3*
CCCCOC(=O)c1ccc(NS(=O)(=O)c2cc(-c3nnnn3CC)ccc2OC)cc1 | 5.9 | 5.3 | -0.1 | 9.0 | -5.7 | 28.4*
Cc1coc2c(C)c3oc(=O)c(CCC(=O)N[C@@H](C)C(=O)N[C@@H](Cc4ccccc4)C(=O)O)c(C)c3cc12 | 5.7 | -1.4 | 5.4 | 4.2 | -3.9 | 13.7
O=C(O/N=C/c1ccc2c(c1)OCO2)c1ccccc1Cl | . | . | . | . | . | 37.4*
CCCC(c1nnnn1C(C)(C)CC)N1CCN(C(=O)c2ccco2)CC1 (stereo unspecified) | 1.8 | -7.1 | 9.3 | 2.0 | -17.2 | 5.0
CCC(CO)Nc1nc2ccc(Cl)cc2c2ccccc12 (stereo unspecified) | 0.6 | 13.5 | 13.1 | 6.3 | 10.6 | 27.3*
COc1ccc(NC(=O)COC(=O)C2=COCCO2)cc1OC | 2.0 | -3.8 | 7.9 | -1.5 | 6.8 | 3.0
CCC(Oc1ccccc1)C(=O)Nc1nnc(S(=O)(=O)Nc2ccccc2)s1 (stereo unspecified) | 8.1 | 11.4 | 0.6 | -0.2 | 9.4 | 32.6*
COc1ccc(/C=C/C(=O)Nc2ccc(S(=O)(=O)N3CCOCC3)cc2)c(OC)c1 | -7.5 | 9.2 | -24.7 | -3.4 | 15.0 | -2.9
SMILES | PAFAH1B2 inh | ARFGAP1 inh | PAFAH2 inh | PAFAH1B3 FP inh | ASAP1 inh | pPAFAH inh
Cc1cccc(C(=O)OCC(=O)NC2CCCCCCC2)c1 | 7.7 | 3.7 | 91.5* | 6.0 | 7.9 | 29.4*
Cc1ccc([N+](=O)[O-])cc1NC(=O)Cc1cccs1 | -1.9 | -2.7 | 0.5 | 2.0 | 5.1 | 26.6*
Cc1cccc(NS(=O)(=O)c2cccc(C(=O)N3CCN(S(=O)(=O)c4ccccc4)CC3)c2)c1 | 28.9* | -1.1 | 5.7 | 4.6 | 2.0 | 9.8
CCOC(=O)N1CCN(C(=O)c2cccc(S(=O)(=O)Nc3ccc(Br)cc3)c2)CC1 | -1.6 | 17.0 | 0.9 | 1.2 | 2.7 | 32.1*
Cn1c(=O)c2c(nc(NCC3CCCC(CN)C3)n2Cc2ccc(Cl)cc2Cl)n(C)c1=O (stereo unspecified) | 5.6 | 11.8 | 2.9 | 2.4 | -3.8 | 0.2
CCCCCCN1CCN(C2CN(CCCC)S(=O)(=O)C2)CC1 (stereo unspecified) | . | -0.1 | . | . | -0.6 | .
Cc1cc(/C=C(\C#N)C(=O)OCC(=O)NC(=O)NC(C)(C)C)c(C)n1CCC(C)C | 2.1 | 7.8 | -0.2 | -7.6 | 0.2 | 1.8
Cc1nn(Cc2ccccc2)c(C)c1NC(=O)CSc1nc(-c2ccccc2)nc2c1cnn2-c1ccccc1 | 8.0 | -5.0 | -7.3 | 0.2 | 3.6 | .
Fc1ccc(Nc2nnc(C(F)(F)F)s2)cc1Cl | 1.1 | -8.5 | 10.5 | 5.2 | 7.0 | 4.4
CCOC(=O)c1ccc(NS(=O)(=O)c2cc3c4c(c2)CCN4C(=O)CC3)cc1 | -0.7 | 5.5 | 6.6 | 7.7 | 1.0 | 8.0
CN1CC(C(=O)Nc2ccc(F)c(Cl)c2)CC1=O (stereo unspecified) | 7.5 | -14.7 | 8.9 | 0.5 | -7.4 | -5.0
C[C@@H]1CN([C@H](C)CO)C(=O)c2cc(NC(=O)Cc3ccccc3)ccc2O[C@H]1CN(C)Cc1ccc(Oc2ccccc2)cc1 | -0.4 | 10.9 | 4.2 | -2.9 | 3.6 | 25.2*
O=C(COC(=O)/C=C/c1ccc(F)cc1)Nc1cc(C(F)(F)F)ccc1N1CCOCC1 | 0.8 | -3.5 | -1.1 | 2.5 | -3.3 | 13.1
CCC(NC(=O)c1cc(COc2cncc(Cl)c2)on1)c1ccc(C)cc1 (stereo unspecified) | 27.9* | 11.2 | -3.2 | 0.9 | 13.8 | 5.2
CCN(Cc1ccccc1)C(=O)c1cc2cc(OC)c(OC)cc2[nH]1 | 5.2 | 2.0 | 0.7 | 2.3 | -5.2 | 32.9*
O=C(Nc1ccc(F)cc1)C(=O)C1C(=O)Nc2ccccc21 (stereo unspecified) | 3.1 | -7.5 | 17.7 | -5.1 | -3.1 | 6.0
COC(=O)[C@]12CCCCC=C1N(Cc1ccco1)C(=O)[C@H](CC(=O)NCc1cccc3ccccc13)C2 | . | -4.1 | . | . | -3.3 | .
OCCCNc1cc(-c2ccccc2)nc2cc(-c3ccc(F)cc3)nn12 | 26.2* | 15.3 | -10.1 | 5.5 | 0.2 | 3.6
O=C(Nc1ccc(O)cc1)c1cc2n(n1)C(C(F)(F)F)CC(c1ccco1)N2 (stereo unspecified) | -4.4 | 14.8 | -7.1 | -3.6 | -6.2 | 8.2
Cc1ccc(Cc2cnc(NC(=O)C3CCCO3)s2)cc1 (stereo unspecified) | 28.3* | 4.3 | -1.3 | 4.2 | 10.1 | 10.2
CC(C)(C)c1[nH]nc2c1C(C1C=CCCC1)C(C#N)=C(N)O2 (stereo unspecified) | 26.9* | 8.6 | 6.9 | -2.6 | 7.3 | -3.0
CCOC(=O)C1=C(COC(=O)c2ccc(OC)c(S(=O)(=O)N3CCOCC3)c2)NC(=O)NC1C (stereo unspecified) | 1.9 | -3.8 | 2.7 | 4.8 | -2.2 | .
CCCCNc1ccc2c3c(cccc13)C(=O)N(CCCC)C2=O | 20.6 | 6.4 | 34.0* | 30.7* | -3.1 | .
